Among the data in ChEMBL document CHEMBL3596140, “Bisleuconothine A Induces Autophagosome Formation by Interfering with AKT-mTOR Signaling Pathway” (J Nat Prod, 2015) are inhibition and Activity values, retold here.

Calls of active or inactive are those of the source. No cut-off for these calls is given here.

Experiment [1] has as its system A549. Nature of the experiment: Inhibition of AKT in human A549 cells assessed as downregulation of PRAS40 phosphorylation at thr246 at 5 uM after 3 to 12 hrs by Western blot analysis. The class given is cell-based. The method, boiled down:
(§1)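 A549 total lysates harvested 3, 6, 12 or 24 h after exposure to 6 μM compound or 5 μM everolimus. Western blot on PVDF with antibodies to phospho-mTOR Ser2448, phospho-AKT Thr308 and Ser473, phospho-p70S6K Thr389, phospho-PDK1 Ser241 and PRAS40 Thr246, alongside total proteins and β-actin.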

The subject of experiment [2] is A549. In words: Induction of autophagy in human A549 cells assessed as increase in conversion of LC3-1 to LC3-2 at 5 uM after 6 hrs by Western blot analysis. The class given is functional, cell-based. The method, boiled down:
(§2)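 A549 cells kept in serum-free medium for 1 h, then exposed to 6 μM compound or 5 μM everolimus, with or without bafilomycin A1 (400 nM), for 6 h. LC3 and p62 levels in lysates assessed by Western blot to follow autophagic flux.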

The subject of experiment [3] is A549. In words: Induction of autophagic punctation in human A549 cells assessed as increase of puncta with p62 at 5 uM after 6 hrs by immunofluorescence staining-based microscopic analysis relative to control. The class given is functional, cell-based. The method, boiled down: (§3)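 A549 cells on chamber slides placed in serum-free medium for 1 h, then exposed for 6 h to 6 μM compound, 5 μM everolimus or 400 nM bafilomycin A1. Fixed in ice-cold methanol for 15 min at −20 °C and blocked. Stained for LC3B, LAMP2 and p62 with Alexa Fluor 488/546/647 secondaries, mounted with DAPI, and puncta assessed by fluorescence microscopy.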

Experiment [4] has as its target Serine/threonine-protein kinase mTOR (Homo sapiens) (UniProt P42345). In words: Inhibition of mTOR in human A549 cells assessed as downregulation of p70S6K phosphorylation at thr389 at 5 uM after 3 to 24 hrs by Western blot analysis. The experiment is classed as cell-based. In a few lines: as §1
For experiment [5], the system named is A549. Nature of the experiment: Prevention of autophagosome degradation in human A549 cells assessed as upregulation of p62 expression at 5 uM after 6 hrs by Western blot analysis. The experiment is classed as functional, cell-based. In a few lines:
as §2

Experiment [6] addresses Serine/threonine-protein kinase mTOR (Homo sapiens) (UniProt P42345). Nature of the experiment: Inhibition of mTOR phosphorylation at ser2448 in human A549 cells at 5 uM after 3 to 24 hrs by Western blot analysis. The class given is cell-based. In a few lines:
as §1

The test system of experiment [7] is A549. Nature of the experiment: Induction of autophagic punctation in human A549 cells assessed as increase of puncta with LC3 at 5 uM after 6 hrs by immunofluorescence staining-based microscopic analysis relative to control. The class given is functional, cell-based. In a few lines:
as §3

On to `CO[C@H]1C[C@@H]2CC[C@@H](C)[C@@](O)(O2)C(=O)C(=O)N2CCCC[C@H]2C(=O)O[C@H]([C@H](C)C[C@@H]2CC[C@@H](OCCO)[C@H](OC)C2)CC(=O)[C@H](C)/C=C(\C)[C@@H](O)[C@@H](OC)C(=O)[C@H](C)C[C@H](C)/C=C/C=C/C=C/1C`, for which, in experiment [1], the inhibition entry was “inactive”. For the same molecule, the result in experiment [2] was Active. Moreover, the outcome in experiment [3], in experiment [5] and in experiment [7] was inactive. Moreover, the inhibition entry in experiment [4] and in experiment [6] was “Active” in each case.
